The record followed here is ChEMBL document CHEMBL1129383, “Potent immunosuppressants, 2-alkyl-2-aminopropane-1,3-diols” (J Med Chem, 1996).

One may read the IC50 as the concentration that gives 50% inhibition.

A short description of data set [1]: Immunosuppressive activity on mouse allogenic MLR in vitro. In kind it is functional. The method in brief:
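Responders were BALB/c spleen cells (5 × 10⁵, H-2^d). Stimulators were an equal number of C57BL/6 spleen cells (H-2^b) treated with mitomycin C for 30 min at 37 °C. Co-culture in RPMI 1640 with 5 × 10⁻⁵ M 2-mercaptoethanol, 10% FCS and varied compound, 4 days at 37 °C, 5% CO₂. Proliferation read by MTT. IC50 is the mean of triplicates.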

The test system of data set [2] is Rattus norvegicus. In words: Mean survival time of rats after skin allograft (intraperitoneal administration) at 20 mg/kg; toxic - animals died. In kind it is ADME, organism-based. Also on record: dose 20 mg/kg, route intraperitoneal. The conditions noted are these: in vivo, ip. The method in brief:
(§1)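 LEW rat (male, 4 wk) dorsal skin grafted onto lateral thorax of F344 rats (male, 4 wk). Compounds in 20% (hydroxypropyl)-β-cyclodextrin given ip daily for 10 days from transplant day. Grafts inspected daily until rejection (>90% necrosis of graft epithelium); mean survival time in days ± SD, n = 4–5, Mann-Whitney U test. "Toxic" means animals died.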

Data set [3] has as its system Rattus norvegicus. In words: Mean survival time of rats after skin allograft (intraperitoneal administration) at 3 mg/kg. Type of data set: functional. The method in brief: as §1
Data set [4] deals with Rattus norvegicus. In words: Mean survival time of rats after skin allograft (intraperitoneal administration) at 1 mg/kg. Type of data set: functional. The method in brief: as §1
The test system of data set [5] is Rattus norvegicus. In words: Mean survival time of rats after skin allograft (intraperitoneal administration) at 0.1 mg/kg. In kind it is functional. The method in brief: as §1
Data set [6] has as its system Rattus norvegicus. The experiment in a line: Mean survival time of rats after skin allograft (intraperitoneal administration) at 0.3 mg/kg. In kind it is functional. A digest of the protocol: as §1
The subject of data set [7] is Rattus norvegicus. In words: Mean survival time of rats after skin allograft (intraperitoneal administration) at 1 mg/kg; toxic - animals died. Type of data set: ADME, organism-based. Also on record: dose 1 mg/kg, route intraperitoneal. The conditions noted are these: in vivo, ip. The method in brief: as §1
Data set [8] relates to Rattus norvegicus. The experiment in a line: Mean survival time of rats after skin allograft (oral administration) at 30 mg/kg. Type of data set: functional. The method in brief:
(§2)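 LEW rat (male, 4 wk) dorsal skin grafted onto lateral thorax of F344 rats (male, 4 wk). Compounds in 5% (hydroxypropyl)methylcellulose given orally, daily for 10 days from transplant day. Grafts inspected daily until rejection (>90% necrosis of graft epithelium); mean survival time in days ± SD. "Toxic" means animals died.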

The subject of data set [9] is Rattus norvegicus. In words: Mean survival time of rats after skin allograft (oral administration) at 10 mg/kg. Type of data set: functional. The method in brief:
as §2

Data set [10] deals with Rattus norvegicus. In words: Mean survival time of rats after skin allograft (oral administration) at 3 mg/kg. In kind it is functional. A digest of the protocol: as §2
Data set [11] deals with Rattus norvegicus. In words: Mean survival time of rats after skin allograft (intraperitoneal administration) at 10 mg/kg; toxic - animals died. Type of data set: ADME, organism-based. Also on record: dose 10 mg/kg, route intraperitoneal. The conditions noted are these: in vivo, ip. A digest of the protocol:
as §1

Data set [12] concerns Rattus norvegicus. In words: Mean survival time of rats after skin allograft (oral administration) at 1 mg/kg. Type of data set: functional. A digest of the protocol: as §2
Data set [13] relates to Rattus norvegicus. The experiment in a line: Mean survival time of rats after skin allograft (oral administration) at 0.1 mg/kg. Type of data set: functional. The method in brief: as §2
The test system of data set [14] is Rattus norvegicus. In words: Mean survival time of rats after skin allograft (oral administration) at 0.3 mg/kg. Type of data set: functional. The method in brief: as §2
The next data set is filed under the species Mus musculus. The experiment in a line: Effect of compound on IL-2 production from alloantigen-stimulated mouse spleen cells. In kind it is functional, cell-based. A digest of the protocol: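 BALB/c spleen cells at 5×10^6 cells/mL co-cultured with an equal number of mitomycin C-pretreated C57BL/6 spleen cells, with or without test compound, in RPMI 1640 with 5×10^-5 M 2-mercaptoethanol and 10% FCS; 48 h at 37 °C. Supernatant IL-2 activity measured by IL-2-dependent CTLL-2 proliferation, given in units/mL.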

Data set [15] concerns Rattus norvegicus. The experiment in a line: Mean survival time of rats after skin allograft (oral administration) at 100 mg/kg; toxic - animals died. Conditions: in vivo. Type of data set: ADME, organism-based. Also on record: dose 100 mg/kg, route oral. A digest of the protocol:
as §2

The test system of data set [16] is Rattus norvegicus. The experiment in a line: Mean survival time of rats after skin allograft (intraperitoneal administration) at 30 mg/kg; toxic - animals died. In kind it is ADME, organism-based. Details: dose 30 mg/kg, route intraperitoneal. The conditions noted are these: in vivo, ip. A digest of the protocol:
as §1

Data set [17] has as its system Rattus norvegicus. In words: Mean survival time of rats after skin allograft (intraperitoneal administration) at 10 mg/kg. In kind it is functional. A digest of the protocol: as §1
Data set [18] has as its system Rattus norvegicus. The experiment in a line: Mean survival time of rats after skin allograft (intraperitoneal administration) at 20 mg/kg. Type of data set: functional. A digest of the protocol:
as §1

In data set [19] the test system is Rattus norvegicus. The experiment in a line: Mean survival time of rats after skin allograft (intraperitoneal administration) at 100 mg/kg; toxic - animals died. Type of data set: ADME, organism-based. Also on record: dose 100 mg/kg, route intraperitoneal. Conditions: in vivo, ip. A digest of the protocol: as §1
Data set [20] deals with Rattus norvegicus. In words: Mean survival time of rats after skin allograft (intraperitoneal administration) at 30 mg/kg. In kind it is functional. A digest of the protocol:
as §1

Data set [21] concerns Rattus norvegicus. In words: Mean survival time of rats after skin allograft (oral administration) at 30 mg/kg; toxic - animals died. In kind it is ADME, organism-based. Also on record: dose 30 mg/kg, route oral. The conditions noted are these: in vivo. The method in brief:
as §2

Where only a bound is given, the exact number is not on record here.

`CCCCCCCCCCCCCCCCCCCCCCC(N)(CO)CO` returned an IC50 in data set [1] of 1600 nM.

`CCCCCCCCCCCCCCCCC(N)(CO)CO`: the MST entry with Rattus norvegicus [2] was “Toxic”; with Rattus norvegicus [3], 41.8 days; in the data set on Rattus norvegicus [4] it was 38.5 days; in the data set on Rattus norvegicus [5], 10.5 days; in the data set with Rattus norvegicus [6] it was 14.3 days. Inhibition in [1] was half-maximal at 10 nM (IC50).

Regarding `CCCCCCCCCCCCC/C=C/C[C@H]1OC(=O)[C@](N)(CO)[C@H]1O`, the concentration for half-maximal inhibition (IC50) in data set [1] was found to be 10 nM.

As to `CCCCCCC(=O)CCCCCC/C=C/C[C@@H](O)[C@H](O)[C@@](N)(CO)C(=O)O` [MYRIOCIN], the MST entry with Rattus norvegicus [7] is listed as “Toxic”. This compound also came in with an IC50 in data set [1] of 3 nM.

The compound `CCCCCCCCCCCCCCCCCCCCC(N)(CO)CO` had an IC50 in data set [1] of 190 nM.

On to `CCCCCCCCCCCCCCC(N)(CO)CO`, for which the MST was 44.4 days in the data set with Rattus norvegicus [3]; 52.2 days in the data set with Rattus norvegicus [8]; 46.4 days in the data set on Rattus norvegicus [9]; 39 days in the data set with Rattus norvegicus [4]; 36.4 days in the data set on Rattus norvegicus [10]; “Toxic” in the data set on Rattus norvegicus [11]. Moreover, the MST with Rattus norvegicus [5] is 11.2 days; in the data set on Rattus norvegicus [6], 23.1 days; with Rattus norvegicus [12], 24.4 days; with Rattus norvegicus [13] it was 10.3 days; in the data set on Rattus norvegicus [14], 13.6 days; with Rattus norvegicus [15] it was “Toxic”. In addition, the results for the IC50 (in [1]; in the data set filed under Mus musculus) were 5.9 nM and more than 1000 nM, respectively.

On to `CCCCCCCCCCCCC/C=C/C[C@@H](O)[C@H](O)[C@@](N)(CO)C(=O)O`, for which the MST result was “Toxic” with Rattus norvegicus [7], 9 days in the data set with Rattus norvegicus [5] and 10.6 days in the data set with Rattus norvegicus [6]. In data set [1], this compound came in with an IC50 of 1.2 nM.

With `CCCCCCCCCCCCC/C=C/C[C@@H](O)[C@H](O)C(N)(CO)CO`, the MST was 9.8 days with Rattus norvegicus [3]; 8.2 days with Rattus norvegicus [4]; “Toxic” in the data set with Rattus norvegicus [16]; 14 days in the data set on Rattus norvegicus [17]; 16.6 days in the data set on Rattus norvegicus [18]. Besides, the IC50 in data set [1] was 56 nM.

For `CCCCCCC(O)CCCCCCCCC[C@@H](O)[C@H](O)C(N)(CO)CO` (stereo partly specified), the MST with Rattus norvegicus [3] is 11 days; in the data set on Rattus norvegicus [19], “Toxic”; with Rattus norvegicus [4] it was 9.2 days; in the data set on Rattus norvegicus [17], 12.2 days; in the data set on Rattus norvegicus [20], 12.5 days. In addition, the IC50 in data set [1] came to 1630 nM.

For `CCCCCCCCCCCCCC(N)(CO)CO`, the IC50 in data set [1] was 12 nM.

Regarding `CCCCCCCCCCCCCCCC(N)(CO)CO`, the MST result in the data set on Rattus norvegicus [21] was “Toxic”; in the data set with Rattus norvegicus [9], 8.3 days; in the data set on Rattus norvegicus [10] it was 47 days; with Rattus norvegicus [11] it was “Toxic”; in the data set on Rattus norvegicus [12], 35.5 days; with Rattus norvegicus [13] it was 18.8 days. For the same compound, the MST in the data set on Rattus norvegicus [14] is 28.5 days. Further, in data set [1], the IC50 was 2.9 nM.

Compound `CCCCCCCCCCC(N)(CO)CO` gave an IC50 in [1] of 440 nM.

Regarding `CCCCCCC(O)CCCCCC/C=C/C[C@@H](O)[C@H](O)C(N)(CO)CO` (stereo partly specified), the MST with Rattus norvegicus [3] was 9.2 days; in the data set on Rattus norvegicus [4], 8.2 days; with Rattus norvegicus [16], “Toxic”; with Rattus norvegicus [17], 11.8 days; in the data set with Rattus norvegicus [18], 13.4 days. This compound also displayed a 50% inhibitory concentration (IC50) in data set [1] of 4.7 nM.

Regarding `CCCCCCC(O)CCCCCC/C=C/C[C@@H](O)[C@H](O)[C@@](N)(CO)C(=O)O` (stereo partly specified), the MST entry in the data set with Rattus norvegicus [7] was “Toxic”; with Rattus norvegicus [5], 7.6 days; in the data set with Rattus norvegicus [6], 9.6 days. In [1], this compound registered an IC50 of 6.3 nM.

`C/C=C/C[C@@H](C)[C@@H](O)[C@H]1C(=O)N[C@@H](CC)C(=O)N(C)CC(=O)N(C)[C@@H](CC(C)C)C(=O)N[C@@H](C(C)C)C(=O)N(C)[C@@H](CC(C)C)C(=O)N[C@@H](C)C(=O)N[C@H](C)C(=O)N(C)[C@@H](CC(C)C)C(=O)N(C)[C@@H](CC(C)C)C(=O)N(C)[C@@H](C(C)C)C(=O)N1C` [CYCLOSPORINE]: the MST was found to be 20.5 days in the data set on Rattus norvegicus [8]; 13.5 days in the data set on Rattus norvegicus [9]; 7.6 days in the data set on Rattus norvegicus [4]; 10.3 days in the data set with Rattus norvegicus [10]; 8.5 days in the data set with Rattus norvegicus [12]; 19.4 days in the data set on Rattus norvegicus [20].

With `CCCCCCCCCCCCCCCCCCC(N)(CO)CO`, the MST was 17.6 days in the data set with Rattus norvegicus [3], 14.8 days with Rattus norvegicus [4], “Toxic” in the data set on Rattus norvegicus [11] and 11.2 days in the data set on Rattus norvegicus [6]. This compound gave an IC50 in data set [1] of 12 nM.

With `CCCCCCCCCCCCCCCC[C@@H](O)[C@H](O)C(N)(CO)CO`, the MST was 9.2 days in the data set with Rattus norvegicus [3]; 8.2 days with Rattus norvegicus [4]; “Toxic” in the data set with Rattus norvegicus [16]; 11.8 days in the data set on Rattus norvegicus [17]; 15 days in the data set on Rattus norvegicus [18]. The compound further had an IC50 in data set [1] of 320 nM.

Take `CCCCCCCCC(N)(CO)CO`: the IC50 in data set [1] amounted to 3700 nM.

`CCCCCCCCCCCCC/C=C/C[C@H]1OC(=O)[C@](N)(CO)[C@@H]1O`: in data set [1], inhibition was half-maximal at 3.6 nM (IC50).

For `CCCCCCCCCCCCC(N)(CO)CO`, half-maximal inhibition in data set [1] (IC50) required 270 nM.
